# Bioassay records: PubChem, several laboratories
# Compounds with a hit are over-represented: about 11% of the library has one in this group of screens.
# L major viab – Leishmania major promastigote growth inhibition, primary screen | Leishmania major promastigotes, resazurin fluorescence viability | inhibition, % at 10 µM | 200,000 tested, 9% active;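 further: promastigotes grown with compound for 44 hours at 28 °C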
# Diaphorase inh – diaphorase inhibitors and chemical oxidizers, primary screen, counter-screen for diaphorase-coupled primary assays, biochemical, uHTS, resorufin fluorescence; diaphorase resazurin-to-resorufin fluorescence, NADH, 16 min; bacterial (C. kluyveri) enzyme, not human; inhibition, % at 20 µM; 190,000 tested, 0.69% active; AID 1217, 2008;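 active means primary screen inhibition at 20 µM above a set limit, cut at about 50% in these data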
#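 Test system: Clostridium kluyveri diaphorase enzyme / Quantity: diaphorase at 0.14 U/mL in enzyme working solution / Incubation: 16-min room-temperature incubation before reading / Benchmarks: NADH-free wells as positive control, DMSO-only neutral wells / Signal: resorufin fluorescence 544/590 nm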
# G6PDH counter – L. mesenteroides G6PDH inhibitors, counter-screen for G6PDH-coupled screening assays, biochemical, Leuconostoc mesenteroides enzyme; glucose-6-phosphate dehydrogenase [Leuconostoc mesenteroides]; Purified L. mesenteroides G6PDH, diaphorase/resazurin coupled fluorescence, 45 min; inhibition, % at 5 µM; 200,000 tested, 0.12% active; AID 1020, 2008
# WT yeast gro inh – growth inhibition of WT strain, primary screen, mitochondrial fusion inhibitor project, WT and mutant strains, chemical genetic; mitochondrial fusion phenotypic screen; inhibition, % at 10 µM; 190,000 tested, 2.1% active; AID 1362, 2008; in the data active means inhibition above about 58%; tested in S. cerevisiae
# Diaphorase act – compounds boosting diaphorase resazurin reduction – biochemical, uHTS, resorufin fluorescence, counter-screen for diaphorase-coupled primary assays, primary screen; Diaphorase/resazurin coupled assay, 16 min; active compounds read high; 1 = vehicle wells, 0 = NADH-free wells; activation factor at 20 µM; 190,000 tested, 0.005% active;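 active means diaphorase activity raised at least twofold by the compound at 20 µM; inactive means activation factor below 2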
#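 Material: purified diaphorase enzyme from Clostridium kluyveri; Also added: 0.114 mM NADH and 0.1 mM resazurin, final amounts; Doses: single compound dose of 20 µM, 1% DMSO final; Times: 16 min enzyme reaction, ambient temperature; Detection: resorufin fluorescence, excitation 544 nm, emission 590 nm; Measure: increased resorufin signal from activators or reducing compounds.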
# Numbers stand for hits; n = inactive; x = not tested or not shown. Unless noted, no stated cut-off is given here; in the data, active means inhibition above about 50%; inactive means the rest.
SMILES,L major viab,Diaphorase inh,G6PDH counter,WT yeast gro inh,Diaphorase act
Brc1ccc2c(c1)C(c1ccc(N3CCOCC3)cc1)=NNC(c1cccs1)=N2,78,n,n,n,n
Cc1c(C(=O)C(=O)NCCCn2ccnc2)c2ccccc2n1C,n,n,n,n,n
Cc1cc(C(=O)CSc2nc(N)cc(N)n2)c(C)n1-c1cccc(F)c1,77,n,n,n,n
COCCCNCCCOc1ccc(Cl)cc1Br,88,n,n,n,n
O=S(=O)(c1ccc(Br)cc1)N1CCCN(Cc2ccccc2F)CC1,50.2,n,n,n,n
COC(=O)c1ccc(COc2ccccc2/C=C(\C#N)C(=O)Nc2ccccc2C)cc1,n,n,n,n,n
O=C(c1cccc(F)c1)N1C2C=CC(C2)C1(C(F)(F)F)C(F)(F)F (centres undefined),n,n,n,n,n
Cc1ccc2nc(-c3ccc(NS(C)(=O)=O)cc3)cc(-c3ccccc3)c2c1,n,n,n,n,n
O=C(N1CCOCC1)N1CCN(CC(O)COc2ccc3ccccc3c2)CC1 (centres undefined),n,n,n,n,n
CCCCCCOc1ccc(C(CC(N)=O)C(=O)O)cc1 (centres undefined),n,n,n,n,n
Cc1cc(C)c2c3c(sc2n1)C1(CCSCC1)C(C#N)=C(N)O3,100.3,n,n,n,n
COc1ccc(C2C3=C(Nc4ncnn42)c2ccccc2CCC3)cc1 (centres undefined),n,n,n,n,n
O=c1c2ccccc2nc2n1-c1ccccc1CCC2,n,n,n,n,n
Cc1ncc(N=Nc2ccc(F)cc2)c(-c2ccc(Cl)cc2)n1,n,n,n,n,n
CCOCCCNCc1ccc(Cl)cc1,69.2,n,n,n,n
CC[n+]1c(/C=C(\C)Nc2ccccc2)sc2ccccc21,98.8,n,n,n,n
Cc1cccc(/C=N/n2c(-c3ccncc3)n[nH]c2=S)c1,n,n,n,n,n
CCCCOc1cccc(C(=O)NC(=S)Nc2ccc(Cl)c(C(=O)O)c2)c1,n,62,n,n,n
CC(=O)Nc1ccccc1OCC(=O)NC(C)c1ccccc1 (centres undefined),n,n,n,n,n
CSc1nnc(C)c(=O)n1COC(=O)c1ccc(S(=O)(=O)N(C)C)cc1,n,n,n,n,n
COc1ccc(/C=N/NC(=O)CCc2ccccc2)cc1O,n,n,n,n,n
C(=C\c1ccccc1)/CN1CCN(Cc2ccc3c(c2)OCCO3)CC1,92,n,n,n,n
Cc1cc(/C=N\NC(=O)CC(=O)NC2CCCCC2)c(C)n1-c1cccc(Cl)c1Cl,95,n,n,n,n
CCOc1ccc(CN2CCN(CC(O)Cn3c4ccccc4c4ccccc43)CC2)cc1 (centres undefined),96,n,n,n,n
S=C(NCCc1ccccc1)N1CCc2ccccc2C1,77.8,n,n,71.3,n
SMILES,L major viab,Diaphorase inh,G6PDH counter,WT yeast gro inh,Diaphorase act
CC(=O)C1=C(c2ccc(Br)cc2)C(=O)c2ccccc2C1=O,100.4,61.9,n,92.9,n
Fc1ccc(/C=C2\CCCC3=C2Nc2ncnn2C3c2ccc(F)cc2)cc1 (centres undefined),73,n,n,x,n
COc1ccc(CNC(=O)c2cc3c(=O)n4ccccc4nc3n(Cc3ccco3)c2=N)cc1,n,x,x,x,x
CC/C(=N/OC(=O)c1cccc(C)c1)C(=O)c1cccs1,n,n,n,n,n
CCn1c(NCc2cc(Br)ccc2NS(=O)(=O)c2ccc(C)cc2)nc2ccccc21,100,n,n,n,n
COc1ccc(O)c(C(=O)c2cnc3c(c2)CN(C)C(=O)N3)c1,n,n,n,n,n
CCC(C(=O)Nc1cccc(C(=O)O)c1C)c1ccccc1 (centres undefined),n,n,n,n,n
COc1ccc(NS(=O)(=O)c2cc(NC(=O)c3cnccn3)ccc2OC)cc1Br,94.9,n,n,n,n
CN1C(=O)c2cccc(NC(=O)Cc3ccccc3)c2C1=O,n,n,n,n,n
Cc1cc(C)cc(NC(=O)/C=C/c2ccc([N+](=O)[O-])s2)c1,82,n,n,n,n
CCN1CCN(S(=O)(=O)c2ccc(OC)c(Br)c2)CC1,84.3,n,n,n,n
Cc1ccc(NC(=O)Nc2ccccc2C#N)c(Cl)c1,66,n,n,n,n
O=C(O)/C=C/C(=O)c1ccc2c(c1)NC(=O)CO2,n,n,n,n,n
Cc1oc(C(=O)O)cc1COc1cccc2cccnc12,n,n,n,n,n
CC(O)CNCc1ccccc1C(F)(F)F (centres undefined),n,n,n,n,n
CCOc1ccc(CCNC(=O)c2cccc(C#N)c2)cc1OCC,n,n,n,n,n
Cc1cccc(NC(=O)CNC(=O)COc2cc(F)ccc2[N+](=O)[O-])c1C,n,n,n,n,n
COC(=O)c1ccc(NC(=S)N(Cc2cccnc2)Cc2ccco2)cc1,100.2,n,n,n,n
COc1cc(NC(=S)N2CCC(C(N)=O)CC2)c(OC)cc1Cl,n,55,n,n,n
COc1cc(OC)cc(C(C(=O)NCc2ccccc2)N(Cc2ccco2)C(=O)c2ccno2)c1 (centres undefined),n,n,n,n,n
Cc1ccc(S(=O)(=O)N/N=C\c2ccc([N+](=O)[O-])o2)cc1,87,n,n,n,n
CCOc1ccc(C(=O)NCC(c2cccs2)N(C)C)cc1 (centres undefined),n,n,n,n,n
CCOc1cc(/C=C2\N=C(SC)SC2=O)cc([N+](=O)[O-])c1OC(C)=O,n,81.2,n,n,n
COc1ccc(CN2CCN(S(=O)(=O)c3ccccc3)CC2)cc1Br,75.5,n,n,n,n
Cc1cccc(NC(=O)CSc2nncn2-c2ccccn2)c1,n,n,n,n,n
SMILES,L major viab,Diaphorase inh,G6PDH counter,WT yeast gro inh,Diaphorase act
Nc1c(C(=O)NCCN2CCOCC2)c2nc3ccccc3nc2n1-c1ccc2c(c1)OCO2,n,n,n,n,n
O=C(/C=C\c1ccccc1)Oc1cccc2cccnc12,98,n,n,n,n
O=C(c1cc2ccccc2oc1=O)N1CCN(Cc2ccc3c(c2)OCO3)CC1,n,n,n,n,n
C=CCNS(=O)(=O)c1cc(S(=O)(=O)NCC=C)c(OC)cc1OC,n,n,n,n,n
COC(=O)c1ccccc1NC(=O)CN1CCC(n2nnc3cc(C(F)(F)F)ccc32)CC1,n,n,n,n,n
Cn1cnnc1Sc1ccc(/C=C/C(=O)c2ccc(O)cc2)cc1[N+](=O)[O-],100,n,n,n,n
Cc1cc(-c2ccco2)c(C#N)c2nc3ccccc3n12,n,72,n,n,n
CCCCSc1nnc(-c2ccccc2NC(C)=O)c(=O)[nH]1,n,n,n,n,n
O=C(c1cccs1)N1CCc2ccccc2C1,n,x,n,n,x
